{"data": "Published values of several laboratories", "target": "Ephrin type-B receptor 1 (EPHB1, Homo sapiens, UniProt P54762)", "One construct used (P54762 18-984)": "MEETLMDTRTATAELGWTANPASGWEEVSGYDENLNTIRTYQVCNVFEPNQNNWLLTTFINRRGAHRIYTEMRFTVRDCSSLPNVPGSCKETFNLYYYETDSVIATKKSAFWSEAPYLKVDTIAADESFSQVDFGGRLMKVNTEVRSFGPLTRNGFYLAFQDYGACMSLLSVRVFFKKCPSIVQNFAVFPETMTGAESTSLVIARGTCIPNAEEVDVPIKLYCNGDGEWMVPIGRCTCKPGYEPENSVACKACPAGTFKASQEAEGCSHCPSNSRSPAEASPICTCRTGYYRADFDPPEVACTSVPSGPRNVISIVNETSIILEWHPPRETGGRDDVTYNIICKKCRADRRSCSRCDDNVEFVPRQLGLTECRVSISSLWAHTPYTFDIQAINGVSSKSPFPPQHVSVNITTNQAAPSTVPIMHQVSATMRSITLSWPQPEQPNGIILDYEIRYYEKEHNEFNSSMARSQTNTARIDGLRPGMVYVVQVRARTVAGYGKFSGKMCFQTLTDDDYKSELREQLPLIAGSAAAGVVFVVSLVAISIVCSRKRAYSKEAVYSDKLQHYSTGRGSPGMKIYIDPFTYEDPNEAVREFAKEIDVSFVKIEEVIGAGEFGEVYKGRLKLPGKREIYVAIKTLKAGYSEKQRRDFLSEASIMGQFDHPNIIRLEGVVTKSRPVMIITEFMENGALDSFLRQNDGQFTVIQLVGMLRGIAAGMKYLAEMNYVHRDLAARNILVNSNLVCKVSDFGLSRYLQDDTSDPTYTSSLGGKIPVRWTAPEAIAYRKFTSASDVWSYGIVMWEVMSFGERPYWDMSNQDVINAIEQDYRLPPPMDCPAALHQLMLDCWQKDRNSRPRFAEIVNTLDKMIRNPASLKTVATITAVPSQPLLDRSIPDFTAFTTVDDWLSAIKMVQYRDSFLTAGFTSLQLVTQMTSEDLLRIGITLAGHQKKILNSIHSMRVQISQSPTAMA", "note": "Lines come from different studies, so protocols differ."}
{"SMILES": "CNCc1ccccc1-c1csc([C@@H](C)Nc2nc(C)nc3cc(OC)c(OC)cc23)c1", "effect on": "cell-free assay", "method": "competition with immobilised ligand", "concentration": "1 µM", "endpoint": "remaining binding", "value": "100%"}
{"SMILES": "CC/C(=N\\NC(=O)NCc1cccc(O)c1)c1ccc(O)c(C)c1O", "effect on": "enzyme activity", "action": "inhibitor", "concentration": "0.1 µM", "endpoint": "inhibition", "value": "-1%"}
{"SMILES": "CC(=O)c1c(NS(C)(=O)=O)c2cc(-c3ccc(Cl)cc3)c(-c3ccc(Cl)cc3Cl)nc2n(C)c1=O", "effect on": "cell-free assay", "method": "competition with immobilised ligand", "concentration": "1 µM", "endpoint": "remaining binding", "value": "100%"}
{"SMILES": "CCN(CC)CCNC(=O)c1c(C)[nH]c(/C=C2\\C(=O)Nc3ccc(F)cc32)c1C", "effect on": "enzyme activity", "action": "inhibitor", "concentration": "10 µM", "endpoint": "inhibition", "value": "91%"}
{"SMILES": "Cc1cnc(NC2CCOCC2)nc1-n1cnc(C(=O)NC(CN)c2cc(F)cc(Cl)c2)c1 (centres unmarked)", "effect on": "enzyme activity", "action": "inhibitor", "method": "radiometric", "concentration": "1 µM", "endpoint": "remaining activity", "value": "125%"}
{"SMILES": "Cc1nccc(COC(=O)N2C[C@@H]3[C@@H](CNC(=O)c4ccc5[nH]nnc5c4)[C@@H]3C2)n1", "effect on": "cell-free assay", "method": "competition with immobilised ligand", "concentration": "1 µM", "endpoint": "remaining binding", "value": "95%"}
{"SMILES": "CC(C)(C)c1nc2c(s1)c1nc(N)ncc1c1ccc(NS(=O)(=O)c3c(F)cccc3F)c(F)c12", "effect on": "enzyme activity", "action": "inhibitor", "method": "radiometric", "concentration": "1 µM", "endpoint": "remaining activity", "value": "76%"}
{"SMILES": "O=C(NS(=O)(=O)c1ccc(NCC2CCOCC2)c([N+](=O)[O-])c1)c1ccc(N2CCN(Cc3ccc(C(F)(F)F)cc3-c3ccc(Cl)cc3)CC2)cc1Oc1cnc2[nH]ccc2c1", "effect on": "cell-free assay", "method": "competition with immobilised ligand", "concentration": "1 µM", "endpoint": "remaining binding", "value": "100%"}
{"SMILES": "COc1cc(Cl)c(C(=O)N[C@@H](CN[C@H]2CC[C@@H](N)CC2)Cc2ccc(C#N)cc2)cc1-c1ccc(CN[C@H](C)c2ccc(C)cc2)o1", "effect on": "enzyme activity", "action": "inhibitor", "concentration": "1 µM", "endpoint": "remaining activity", "value": "122%"}
{"SMILES": "O=C(O)[C@H]1[C@H](Cn2nnc3ccccc3c2=O)CC[C@@H]1C(=O)c1ccc(OCCC2CCOCC2)cc1", "effect on": "cell-free assay", "method": "competition with immobilised ligand", "concentration": "1 µM", "endpoint": "remaining binding", "value": "100%"}
{"SMILES": "N#CCCc1ccc2c(c1)-c1[nH]c3ccc([N+](=O)[O-])cc3c1CC(=O)N2", "effect on": "cell-free assay", "concentration": "0.5 µM", "endpoint": "remaining signal", "value": "99.1%"}
{"SMILES": "Cc1ccc(Nc2nccc(N(C)c3ccc4c(C)n(C)nc4c3)n2)cc1S(N)(=O)=O", "effect on": "enzyme activity", "action": "inhibitor", "concentration": "0.3 µM", "endpoint": "inhibition", "value": "8%"}
{"SMILES": "COc1cc(-c2cc(-c3ccc(N4CCNCC4)cc3)cnc2C)cc(OC)c1OC", "effect on": "enzyme activity", "action": "inhibitor", "concentration": "0.1 µM", "endpoint": "inhibition", "value": "5%"}
{"SMILES": "Cc1ccc(C(=O)Nc2ccc(CN3CCN(C)CC3)c(C(F)(F)F)c2)cc1C#Cc1cnc2cccnn12", "effect on": "cell-free assay", "concentration": "23.5 nM", "endpoint": "remaining signal", "value": "29%"}
{"SMILES": "COc1cc2ncnc(Nc3ccc(Oc4ccccc4)cc3C)c2cc1OC", "effect on": "enzyme activity", "action": "inhibitor", "concentration": "1 µM", "endpoint": "inhibition", "value": "6%"}
{"SMILES": "COc1cc(Nc2cnc(C#N)c(O[C@H](C)CN(C)C)n2)ncc1-c1cnn(C)c1", "effect on": "enzyme activity", "action": "inhibitor", "method": "radiometric", "concentration": "1 µM", "endpoint": "remaining activity", "value": "100%"}
{"SMILES": "COc1cc(/C=C/C(=O)CC(=O)/C=C/c2ccc(O)c(OC)c2)ccc1O", "effect on": "enzyme activity", "action": "inhibitor", "concentration": "1 µM", "endpoint": "activity vs control", "value": "100%"}
{"SMILES": "O=C(Nc1ccc(Oc2ccc(F)cc2)cc1)N1CCc2ncccc2[C@H]1c1ccc(F)cc1", "effect on": "cell-free assay", "method": "competition with immobilised ligand", "concentration": "1 µM", "endpoint": "remaining binding", "value": "100%"}
{"SMILES": "O=C(Nc1cnn(-c2csc(C(=O)NC3COC3)c2)c1)Nc1c(F)cccc1Cl", "effect on": "enzyme activity", "action": "inhibitor", "concentration": "5 µM", "endpoint": "remaining activity", "value": "96.1%"}
{"SMILES": "CCCOc1ccc(OC)c(F)c1C(=O)c1ccc(C(=O)N[C@@H]2CNC[C@H]2NC(=O)c2ccc3[nH]ncc3c2)cc1", "effect on": "enzyme activity", "action": "inhibitor", "concentration": "10 µM", "endpoint": "remaining activity", "value": "42%"}
{"SMILES": "O=C(Nc1cnn(-c2csc(C(=O)NC3COC3)c2)c1)Nc1ccccc1Cl", "effect on": "enzyme activity", "action": "inhibitor", "concentration": "5 µM", "endpoint": "remaining activity", "value": "100%"}
{"SMILES": "Cn1c(=O)n(-c2ccc(C(C)(C)C#N)cc2)c2c3cc(-c4cnc5ccccc5c4)ccc3ncc21", "effect on": "enzyme activity", "action": "inhibitor", "concentration": "10 µM", "endpoint": "remaining activity", "value": "133%"}
{"SMILES": "CC(C)CC(=O)N1CCc2nc(-c3ccc(Br)cc3)nc(N(C)Cc3ccccc3)c2C1", "effect on": "cell-free assay", "method": "competition with immobilised ligand", "concentration": "0.1 µM", "endpoint": "remaining binding", "value": "100%"}
{"SMILES": "COc1cc(Nc2c(C#N)cnc3cc(OCCCN4CCN(C)CC4)c(OC)cc23)c(Cl)cc1Cl", "effect on": "cell-free assay", "concentration": "0.5 µM", "endpoint": "remaining signal", "value": "11.8%"}
{"SMILES": "Cc1ccc(NC(=O)c2ccc(C)c(C(F)(F)F)c2)cc1C#Cc1nn(C2CCC(O)CC2)c2ncnc(N)c12 (centres unmarked)", "effect on": "cell-free assay", "concentration": "10 µM", "endpoint": "remaining signal", "value": "-1%"}
{"SMILES": "O=C1NC(=O)c2cc(Nc3ccc(F)cc3)c(Nc3ccc(F)cc3)cc21", "effect on": "cell-free assay", "concentration": "0.5 µM", "endpoint": "remaining signal", "value": "103%"}
{"SMILES": "CCC(=N\\O)/C(C)=C/c1ccc(F)cc1", "effect on": "cell-free assay", "method": "competition with immobilised ligand", "concentration": "1 µM", "endpoint": "remaining binding", "value": "100%"}
{"SMILES": "O=C1Nc2ccc(Cl)cc2C1=Cc1cc(Cl)c(O)c(Cl)c1", "effect on": "cell-free assay", "concentration": "0.5 µM", "endpoint": "remaining signal", "value": "91%"}
{"SMILES": "CCN(CC)c1ccc(C2=NNC(=O)CC2C)cc1[N+](=O)[O-] (centres unmarked)", "effect on": "enzyme activity", "action": "inhibitor", "concentration": "10 µM", "endpoint": "remaining activity", "value": "97%"}
